# Screening data: PubChem BioAssay, Johns Hopkins Ion Channel Center
# MrgX1 antag = blocks BAM8-22 activation of human MrgX1 receptor | Q96LB2 | 310,000 tested, 1.3% active | MRGX1-HEK293 calcium flux, Fluo-4, BAM8-22 antagonism; hits give low values | B-score at 10 µM;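 active = calcium-response B-score plate-corrected more than 3 library SD below zero, starting fluorescence within 5 deviations, no agonist response on first addition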;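 note: peak minus trough fluorescence over baseline after final BAM8-22 challenge near maximal dose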
# Target sequence (Q96LB2 whole entry, looked up): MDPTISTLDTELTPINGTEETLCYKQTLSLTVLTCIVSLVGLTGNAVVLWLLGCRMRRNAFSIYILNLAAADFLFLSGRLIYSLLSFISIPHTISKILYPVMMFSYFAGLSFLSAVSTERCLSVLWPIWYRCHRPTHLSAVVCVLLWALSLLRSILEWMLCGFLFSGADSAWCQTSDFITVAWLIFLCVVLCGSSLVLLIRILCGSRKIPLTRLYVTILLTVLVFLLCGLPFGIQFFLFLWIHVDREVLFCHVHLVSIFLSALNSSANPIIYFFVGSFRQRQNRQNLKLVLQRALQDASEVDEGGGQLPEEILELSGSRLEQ
# MrgX1 ag = human MrgX1 receptor agonism, primary screen; AID 588627; 310,000 tested, 0.44% active; Q96LB2; MrgX1-HEK293 cells, Fluo-4 calcium fluorescence, agonist mode; hits give high values; B-score at 10 µM;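 active = calcium response B-score plate-corrected fluorescence ratio at least 3 library SD, with starting fluorescence B-score inside 5 SD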
#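 Test system: Stable human MrgX1 HEK293 cell line | Schedule: Overnight plating before 1 h dye loading | Read-out basis: Baseline-normalised fluorescence change ratio, B-scored | Detection: Kinetic calcium dye fluorescence, Fluo-4 NW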
# RGS4 pot = RGS4 potentiation or activation. HEK293 M3R/inducible RGS4, carbachol calcium flux Fluo4; hits give low values. B-score at 10 µM. 310,000 tested, 0.92% active. AID 463111;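 active = B-score of the integrated calcium signal more than 4 SD below the library mean, with starting fluorescence not abnormally high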;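 note: negative B-score means reduced calcium response which marks RGS4 activation or potentiation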
#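 System: HEK293 FlpIn-TREx cells, stable M3R, doxycycline-inducible RGS4. Timing: overnight RGS4 induction, 30 min dye load 37 °C, 20 min compound RT. Also added: carbachol, ECmax concentration. Measured by: Fluo4 fluorescence kinetic imaging of calcium. Evaluation: integrated calcium ratio converted to B score.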
# MrgX1 PAM = human MrgX1 positive allosteric modulation, primary screen | AID 588675 | MrgX1-HEK293, Fluo-4 calcium flux, FDSS; hits give high values | 310,000 tested, 0.63% active | B-score at 10 µM | Q96LB2;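 active = plate-corrected calcium response at least 3 library SD above typical, normal starting fluorescence, not activating the receptor alone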;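 note: compound read alongside a low EC10 to EC30 dose of BAM8-22 agonist; peak minus trough fluorescence over baseline measured at the second addition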
# RGS4 block = inhibitors of human RGS4. B-score at 10 µM. 310,000 tested, 0.45% active. P49798. HEK293 M3R/RGS4 inducible, Fluo-4 calcium flux; hits give high values; triggered by carbachol at its EC20. AID 463165;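 active = B-score, a plate-corrected calcium signal, over three deviations above library mean, with baseline fluorescence within five deviations of library mean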;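 note: RGS4 expression induced by doxycycline in cells with stable M3 receptor; B-score is computed from the integrated fluorescence ratio over baseline after carbachol; higher B-score means a larger calcium signal and so more RGS4 inhibition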
# Target sequence (P49798 whole entry, looked up): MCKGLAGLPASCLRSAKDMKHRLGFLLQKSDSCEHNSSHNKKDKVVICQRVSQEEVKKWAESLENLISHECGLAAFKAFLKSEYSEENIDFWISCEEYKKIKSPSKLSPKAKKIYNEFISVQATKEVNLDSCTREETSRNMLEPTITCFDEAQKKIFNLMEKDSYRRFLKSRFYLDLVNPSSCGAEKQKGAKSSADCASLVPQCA
# MrgX1 ant reconf = reconfirmed antagonist of human MrgX1 receptor signaling. shares compounds with MrgX1 antag. MrgX1-HEK293, BAM8-22 calcium flux, Fluo-4; hits give low values. remaining BAM8-22 calcium response % of control (hits give low values), % at 10 µM. 2,300 tested, 19% active;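 active = remaining agonist calcium response no higher than 100% minus 3 SD of agonist-only control wells, with starting fluorescence near control levels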;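 note: agonist BAM8-22 given at a near maximal EC90 to ECmax level; peak minus minimum fluorescence divided by baseline after agonist addition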
# HEK293 Ca flux = counter-screen for MrgX1 antagonists: effect in parental HEK293 cells; Fluo-4 calcium fluorescence, FDSS; shares compounds with MrgX1 antag; 4,000 tested, 2% active; AID 624111; fluorescence ratio F(max-min)/F0 at 10 µM;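 active = duplicate-averaged calcium fluorescence ratio at least three times the standard deviation of buffer wells, a nonspecific response in parental cells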
# HEK293 Ca counter = counter-screen for MrgX1 allosteric activators: effect in parental HEK293 cells; shares compounds with MrgX1 antag; 4,000 tested, 0.4% active; fluorescence ratio F(max-min)/F0 at 10 µM; parental HEK293 calcium flux, Fluo-4 fluorescence ratio; hits give high values;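 active = calcium fluorescence ratio, averaged over duplicates, at least 3 SD of the buffer-well ratio, meaning a nonspecific response in receptor-free cells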;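 note: untransfected parental HEK293 lacking MrgX1 used as counterscreen for MrgX1 allosteric activators; fluorescence change taken during the second addition on a kinetic imager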
# HEK293 Ca cntr2 = MrgX1 activator counter-screen hit in parental HEK293 cells. 4,000 tested, 8.7% active. Fluo-4 calcium fluorescence (FDSS); hits give high values. fluorescence ratio F(max-min)/F0 at 10 µM. shares compounds with MrgX1 antag. AID 624115;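 active = calcium fluorescence ratio at least three times the spread of buffer wells, meaning a non-specific response in parental cells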
# * = called active by the depositor; i = inactive; / = no result given. Most compounds without a hit are left out; they make up all but 3.5% or so of the library.
SMILES,MrgX1 antag,MrgX1 ag,RGS4 pot,MrgX1 PAM,RGS4 block,MrgX1 ant reconf,HEK293 Ca flux,HEK293 Ca counter,HEK293 Ca cntr2
Cc1nn(-c2ccccc2)c2nc(-c3ccncc3)cc(C(=O)NCc3ccco3)c12,-5.9*,i,i,i,i,i,i,i,i
CCn1c(=O)n(CC)c2cc(S(=O)(=O)N3CCC(c4ccccc4)CC3)ccc21,-7.1*,i,i,i,i,i,i,i,i
O=S(=O)(NCc1cn2ccsc2n1)c1cccs1,i,i,i,i,i,/,/,/,/
COc1ccc(OCC(=O)Nc2ccc(N3CCCCC3)cc2)cc1,i,i,i,i,i,/,/,/,/
COC(=O)c1ccccc1S(=O)(=O)N1CCC(C(=O)NCC2CCCO2)CC1 (centres undefined),i,i,i,i,i,/,/,/,/
CC(C)CC(=O)Nc1ccccc1N1CCOCC1,-4.6*,i,i,i,i,i,i,48*,i
O=c1[nH]nc2n1CCCCC2,-10*,i,i,i,i,i,i,i,i
O=C1c2ccccc2C(Nc2ccc(S(=O)(=O)N3CCCCC3)cc2)N1Cc1ccco1 (centres undefined),-7.9*,i,i,i,i,i,i,i,i
CCOc1ccccc1N1CCN(C/C=C/c2ccc(N(C)C)cc2)CC1,-4.7*,i,i,i,i,i,i,i,i
O=C(Nc1ccc(OC(F)F)cc1)c1ccccn1,i,i,i,i,i,/,/,/,/
Cc1cc(C2(c3ccc(O)c(C)c3)C(=O)Nc3ccccc32)ccc1O,i,i,i,i,i,/,/,/,/
C#CC[N+]1(CC#Cc2ccccc2)CCCCC1,i,i,i,i,i,/,/,/,/
Cc1cc(NC(=S)N(CCCN2CCN(C)CC2)Cc2ccco2)ccc1Cl,i,i,i,i,i,/,/,/,/
CCn1ncc(C2=NOC(C(=O)NCC(C)C)C2)c1C (centres undefined),i,i,i,i,i,/,/,/,/
CC(OC(=O)CCN=C1NS(=O)(=O)c2ccccc21)C(=O)N(C)c1ccccc1 (centres undefined),-11*,i,i,i,i,i,i,i,i
CC(O)c1ccc(Oc2cnccn2)cc1 (centres undefined),i,i,i,i,i,/,/,/,/
Cc1ccc(-c2cc(C(=O)NCc3ccccn3)c3ccccc3n2)cc1C,i,i,i,i,i,/,/,/,/
O=C(Cn1c(NCCO)nc2ccccc21)NCCc1ccccc1,i,i,i,i,i,/,/,/,/
Cc1ccc(C(=O)NC(=S)Nc2cccc(-c3nc4ccccc4s3)c2)cc1,i,i,i,i,i,/,/,/,/
CCC(C)(C)n1nnnc1C(c1ccc2ncccc2c1)N1CCCC(C)C1 (centres undefined),-6.3*,i,i,i,i,i,i,i,i
COc1ccccc1N(CC(=O)N1CCCCCC1)S(=O)(=O)c1ccc(C)cc1,i,i,i,i,i,/,/,/,/
O=C(Nc1ccncc1)c1cc(-c2cccc(Br)c2)nc2ccccc12,i,i,i,i,i,/,/,/,/
O=C1SCC(c2ccc(Cl)cc2Cl)=NN1Cc1nnc(-c2ccccc2)o1,i,i,i,i,i,/,/,/,/
CC1CCC(NC(=O)C2COc3ccccc3O2)CC1 (centres undefined),i,i,i,i,i,/,/,/,/
COc1ccc(CCC(=O)Nc2ccc3c(c2)OCO3)cc1,i,i,i,i,i,/,/,/,/
SMILES,MrgX1 antag,MrgX1 ag,RGS4 pot,MrgX1 PAM,RGS4 block,MrgX1 ant reconf,HEK293 Ca flux,HEK293 Ca counter,HEK293 Ca cntr2
CCN(CC)CCCN(C(=O)c1ccc(Br)cc1)c1nc(-c2ccc(OC)cc2)cs1,i,i,i,i,i,/,/,/,/
Cc1ccccc1OCCCN1CCCC1,-7.2*,i,i,i,i,i,i,i,i
Cc1onc(-c2c(F)cccc2Cl)c1C(=O)Nc1nccs1,-4.6*,i,i,i,i,i,i,i,i
c1ccc(CNc2ccccn2)cc1,i,i,i,i,i,/,/,/,/
CCN(C(=O)COC(=O)c1cc(-c2ccccc2)nc2ccc(Br)cc12)C1CCS(=O)(=O)C1 (centres undefined),i,i,i,i,i,/,/,/,/
O=C(CCN1C(=O)c2ccccc2C1=O)Nc1sc2c(c1C(=O)NCc1ccco1)CCCC2,-4.9*,i,i,i,i,i,i,i,i
COCCn1c(C)cc(C(=O)CSc2ncn[nH]2)c1C,-5.1*,i,i,i,i,i,i,i,i
CCOC(=O)c1sc2cc([N+](=O)[O-])cc(SCC(C)C)c2c1N,-10*,i,i,i,i,i,0.6*,i,i
Cc1ccccc1C(=O)Nc1cccc(-c2ccc(N3CCOCC3)nn2)c1,-5*,i,i,i,i,i,i,i,i
COc1ccccc1N1CCN(C(=O)C2CCCO2)CC1 (centres undefined),-8.2*,i,i,i,i,i,i,i,i
O=C(c1nc2ccc(Cl)cn2c1CN1CCC(O)CC1)N1CCc2ccccc2C1,-5.5*,i,i,i,i,i,i,i,i
COC(=O)Cn1ncc2c3ccccc3n(Cc3ccccc3)c2c1=O,i,i,i,i,i,/,/,/,/
c1ccc(CC2CNc3ccccc3CN2)cc1 (centres undefined),i,i,i,i,i,/,/,/,/
CCN(CC)c1ccc(C(=O)NC(=S)N2CCN(Cc3ccc4c(c3)OCO4)CC2)cc1,-5.1*,i,i,i,i,i,i,i,i
CCOC(=O)CCc1c(C)nc2cc(C3CCCN(C(=O)OC(C)(C)C)C3)[nH]n2c1=O (centres undefined),-5.4*,i,/,i,/,i,i,i,i
